The source made the active and inactive calls. The rule behind the calls is not given here.
Tests used:
Type in all cases: cell-based
[1] = target: MICOS complex subunit MIC19 (Homo sapiens) (UniProt Q9NX63); assay: Binding affinity to MICOS complex subunit MIC19 in human INA-6 cells after 3 hrs by nanoLC-MS/MS method
How it was run: (§1)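 The biotinylated inhibitor was loaded on streptavidin beads, with empty beads as the control. Eluates were trypsin-digested and run by nanoLC-MS/MS. Inhibitor/control ratios came from label-free quantification, taken as medians of five biological replicates. Enrichment was called at Benjamini-Hochberg-adjusted limma p < 0.02.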

[2] = target: MICOS complex subunit MIC60 (Homo sapiens) (UniProt Q16891); assay: Binding affinity to MICOS complex subunit MIC60 in human INA-6 cells after 3 hrs by nanoLC-MS/MS method; how it was run: as §1
[3] = target: MICOS complex subunit MIC10 (Homo sapiens) (UniProt Q5TGZ0); assay: Binding affinity to MICOS complex subunit MIC10 in human INA-6 cells after 3 hrs by nanoLC-MS/MS method; how it was run: as §1
[4] = target: CCR4-NOT transcription complex subunit 2 (Homo sapiens) (UniProt Q9NZN8); assay: Binding affinity to CCR4-NOT transcription complex subunit 2 in human INA-6 cells after 3 hrs by nanoLC-MS/MS method; how it was run: as §1
[5] = target: CCR4-NOT transcription complex subunit 6-like (Homo sapiens) (UniProt Q96LI5); assay: Binding affinity to CCR4-NOT transcription complex subunit 6-like in human INA-6 cells after 3 hrs by nanoLC-MS/MS method; how it was run: as §1
[6] = target: CCR4-NOT transcription complex subunit 7 (Homo sapiens) (UniProt Q9UIV1); assay: Binding affinity to CCR4-NOT transcription complex subunit 7 in human INA-6 cells after 3 hrs by nanoLC-MS/MS method; how it was run: as §1
[7] = target: CCR4-NOT transcription complex subunit 4 (Homo sapiens) (UniProt O95628); assay: Binding affinity to CCR4-NOT transcription complex subunit 4 in human INA-6 cells after 3 hrs by nanoLC-MS/MS method; how it was run: as §1
[8] = target: CCR4-NOT transcription complex subunit 10 (Homo sapiens) (UniProt Q9H9A5); assay: Binding affinity to CCR4-NOT transcription complex subunit 10 in human INA-6 cells after 3 hrs by nanoLC-MS/MS method; how it was run: as §1
[9] = target: CCR4-NOT transcription complex subunit 11 (Homo sapiens) (UniProt Q9UKZ1); assay: Binding affinity to CCR4-NOT transcription complex subunit 11 in human INA-6 cells after 3 hrs by nanoLC-MS/MS method; how it was run: as §1
[10] = target: Survival of motor neuron-related-splicing factor 30 (Homo sapiens) (UniProt O75940); assay: Binding affinity to survival of motor neuron-related-splicing factor 30 in human INA-6 cells after 3 hrs by nanoLC-MS/MS method; how it was run: as §1
[11] = target: Gem-associated protein 7 (Homo sapiens) (UniProt Q9H840); assay: Binding affinity to GEMIN7 in human INA-6 cells after 3 hrs by nanoLC-MS/MS method; how it was run: as §1
[12] = target: Mitogen-activated protein kinase kinase kinase 5 (Homo sapiens) (UniProt Q99683); assay: Binding affinity to MAP3K5 in human INA-6 cells after 3 hrs by nanoLC-MS/MS method; how it was run: as §1
[13] = target: Mitogen-activated protein kinase kinase kinase 6 (Homo sapiens) (UniProt O95382); assay: Binding affinity to MAP3K6 in human INA-6 cells after 3 hrs by nanoLC-MS/MS method; how it was run: as §1
[14] = target: Serine/threonine-protein phosphatase 6 regulatory ankyrin repeat subunit B (Homo sapiens) (UniProt Q8N8A2); assay: Binding affinity to serine/threonine-protein phosphatase 6 regulatory ankyrin repeat subunit B in human INA-6 cells after 3 hrs by nanoLC-MS/MS method; how it was run: as §1
[15] = target: Serine/threonine-protein phosphatase 6 catalytic subunit (Homo sapiens) (UniProt O00743); assay: Binding affinity to serine/threonine-protein phosphatase 6 catalytic subunit in human INA-6 cells after 3 hrs by nanoLC-MS/MS method; how it was run: as §1
[16] = target: Serine/threonine-protein phosphatase 6 regulatory subunit 3 (Homo sapiens) (UniProt Q5H9R7); assay: Binding affinity to serine/threonine-protein phosphatase 6 regulatory subunit 3 in human INA-6 cells after 3 hrs by nanoLC-MS/MS method; how it was run: as §1
[17] = target: Serine/threonine-protein phosphatase 6 regulatory ankyrin repeat subunit C (Homo sapiens) (UniProt Q8NB46); assay: Binding affinity to serine/threonine-protein phosphatase 6 regulatory ankyrin repeat subunit C in human INA-6 cells after 3 hrs by nanoLC-MS/MS method; how it was run: as §1
[18] = target: Serine-protein kinase ATM (Homo sapiens) (UniProt Q13315); assay: Binding affinity to ATM protein in human INA-6 cells after 3 hrs by nanoLC-MS/MS method; how it was run: as §1
[19] = target: Serine/threonine-protein kinase ATR (Homo sapiens) (UniProt Q13535); assay: Binding affinity to ATR protein in human INA-6 cells after 3 hrs by nanoLC-MS/MS method; how it was run: as §1
[20] = target: Serine/threonine-protein kinase mTOR (Homo sapiens) (UniProt P42345); assay: Binding affinity to mTOR protein in human INA-6 cells after 3 hrs by nanoLC-MS/MS method; how it was run: as §1
[21] = target: Exportin-T (Homo sapiens) (UniProt O43592); assay: Binding affinity to XPOT protein in human INA-6 cells after 3 hrs by nanoLC-MS/MS method; how it was run: as §1
[22] = target: Serine/threonine-protein phosphatase 6 regulatory subunit 2 (Homo sapiens) (UniProt O75170); assay: Binding affinity to PP6R2 protein in human INA-6 cells after 3 hrs by nanoLC-MS/MS method; how it was run: as §1
[23] = target: CCR4-NOT transcription complex subunit 1 (Homo sapiens) (UniProt A5YKK6); assay: Binding affinity to CNOT1 protein in human INA-6 cells after 3 hrs by nanoLC-MS/MS method; how it was run: as §1
[24] = target: CCR4-NOT transcription complex subunit 9 (Homo sapiens) (UniProt Q92600); assay: Binding affinity to RCD1 protein in human INA-6 cells after 3 hrs by nanoLC-MS/MS method; how it was run: as §1
[25] = target: Stalled ribosome sensor GCN1 (Homo sapiens) (UniProt Q92616); assay: Binding affinity to GCN1 protein in human INA-6 cells after 3 hrs by nanoLC-MS/MS method; how it was run: as §1
[26] = target: Brefeldin A-inhibited guanine nucleotide-exchange protein 2 (Homo sapiens) (UniProt Q9Y6D5); assay: Binding affinity to BIG2 protein in human INA-6 cells after 3 hrs by nanoLC-MS/MS method; how it was run: as §1
[27] = target: Conserved oligomeric Golgi complex subunit 1 (Homo sapiens) (UniProt Q8WTW3); assay: Binding affinity to COG1 in human INA-6 cells after 3 hrs by nanoLC-MS/MS method; how it was run: as §1
[28] = target: Conserved oligomeric Golgi complex subunit 3 (Homo sapiens) (UniProt Q96JB2); assay: Binding affinity to COG3 in human INA-6 cells after 3 hrs by nanoLC-MS/MS method; how it was run: as §1
[29] = target: Conserved oligomeric Golgi complex subunit 4 (Homo sapiens) (UniProt Q9H9E3); assay: Binding affinity to COG4 in human INA-6 cells after 3 hrs by nanoLC-MS/MS method; how it was run: as §1
[30] = target: Conserved oligomeric Golgi complex subunit 7 (Homo sapiens) (UniProt P83436); assay: Binding affinity to COG7 in human INA-6 cells after 3 hrs by nanoLC-MS/MS method; how it was run: as §1
[31] = target: Conserved oligomeric Golgi complex subunit 8 (Homo sapiens) (UniProt Q96MW5); assay: Binding affinity to COG8 in human INA-6 cells after 3 hrs by nanoLC-MS/MS method; how it was run: as §1

Chain of Conserved oligomeric Golgi complex subunit 4 (Homo sapiens) (Q9H9E3 whole entry, one chain of several): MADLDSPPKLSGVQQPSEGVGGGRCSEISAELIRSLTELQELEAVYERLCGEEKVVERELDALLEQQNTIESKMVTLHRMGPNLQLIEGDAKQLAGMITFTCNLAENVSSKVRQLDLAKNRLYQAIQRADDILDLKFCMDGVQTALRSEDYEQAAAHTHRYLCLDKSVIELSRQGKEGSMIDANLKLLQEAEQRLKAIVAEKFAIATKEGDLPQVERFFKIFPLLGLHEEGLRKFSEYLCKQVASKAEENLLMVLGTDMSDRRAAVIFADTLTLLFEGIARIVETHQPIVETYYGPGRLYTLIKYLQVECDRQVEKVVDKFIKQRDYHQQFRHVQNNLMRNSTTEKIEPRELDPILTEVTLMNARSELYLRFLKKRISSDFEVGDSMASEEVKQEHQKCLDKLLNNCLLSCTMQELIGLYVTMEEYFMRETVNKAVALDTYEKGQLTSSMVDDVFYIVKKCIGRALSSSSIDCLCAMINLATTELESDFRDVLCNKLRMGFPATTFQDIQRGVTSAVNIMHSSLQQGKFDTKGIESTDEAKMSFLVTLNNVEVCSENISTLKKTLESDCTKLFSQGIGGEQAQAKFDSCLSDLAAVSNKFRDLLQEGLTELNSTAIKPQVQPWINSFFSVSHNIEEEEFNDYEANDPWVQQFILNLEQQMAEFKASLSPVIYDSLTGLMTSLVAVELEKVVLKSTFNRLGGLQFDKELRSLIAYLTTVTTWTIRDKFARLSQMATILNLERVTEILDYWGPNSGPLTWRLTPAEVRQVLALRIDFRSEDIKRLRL
Chain of Serine/threonine-protein phosphatase 6 regulatory subunit 2 (Homo sapiens) (O75170 whole entry): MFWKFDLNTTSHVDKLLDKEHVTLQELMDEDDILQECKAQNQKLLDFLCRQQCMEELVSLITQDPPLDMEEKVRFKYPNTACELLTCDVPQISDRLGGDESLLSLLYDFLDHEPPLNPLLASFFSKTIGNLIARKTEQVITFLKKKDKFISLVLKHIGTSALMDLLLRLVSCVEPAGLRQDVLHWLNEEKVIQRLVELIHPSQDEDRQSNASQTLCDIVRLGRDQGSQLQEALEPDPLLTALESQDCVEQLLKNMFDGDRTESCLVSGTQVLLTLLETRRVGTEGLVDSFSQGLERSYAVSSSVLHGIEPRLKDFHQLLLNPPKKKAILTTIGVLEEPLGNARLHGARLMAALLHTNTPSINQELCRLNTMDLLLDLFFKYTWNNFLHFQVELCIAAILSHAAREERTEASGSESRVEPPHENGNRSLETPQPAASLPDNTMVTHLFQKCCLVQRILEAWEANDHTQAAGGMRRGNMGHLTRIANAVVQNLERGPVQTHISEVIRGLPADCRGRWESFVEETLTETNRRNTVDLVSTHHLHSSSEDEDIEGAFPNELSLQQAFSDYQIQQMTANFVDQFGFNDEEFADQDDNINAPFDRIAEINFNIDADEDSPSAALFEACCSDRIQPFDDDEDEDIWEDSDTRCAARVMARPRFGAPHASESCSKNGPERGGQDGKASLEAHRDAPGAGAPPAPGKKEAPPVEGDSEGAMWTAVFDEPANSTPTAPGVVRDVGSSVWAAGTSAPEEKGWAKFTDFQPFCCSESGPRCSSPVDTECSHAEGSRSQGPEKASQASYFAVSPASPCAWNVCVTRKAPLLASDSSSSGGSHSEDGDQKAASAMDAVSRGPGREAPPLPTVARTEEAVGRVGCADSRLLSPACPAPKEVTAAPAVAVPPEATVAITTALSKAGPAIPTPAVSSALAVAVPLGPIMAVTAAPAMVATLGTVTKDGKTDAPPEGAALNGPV
Chain of Serine-protein kinase ATM (Homo sapiens) (Q13315 whole entry): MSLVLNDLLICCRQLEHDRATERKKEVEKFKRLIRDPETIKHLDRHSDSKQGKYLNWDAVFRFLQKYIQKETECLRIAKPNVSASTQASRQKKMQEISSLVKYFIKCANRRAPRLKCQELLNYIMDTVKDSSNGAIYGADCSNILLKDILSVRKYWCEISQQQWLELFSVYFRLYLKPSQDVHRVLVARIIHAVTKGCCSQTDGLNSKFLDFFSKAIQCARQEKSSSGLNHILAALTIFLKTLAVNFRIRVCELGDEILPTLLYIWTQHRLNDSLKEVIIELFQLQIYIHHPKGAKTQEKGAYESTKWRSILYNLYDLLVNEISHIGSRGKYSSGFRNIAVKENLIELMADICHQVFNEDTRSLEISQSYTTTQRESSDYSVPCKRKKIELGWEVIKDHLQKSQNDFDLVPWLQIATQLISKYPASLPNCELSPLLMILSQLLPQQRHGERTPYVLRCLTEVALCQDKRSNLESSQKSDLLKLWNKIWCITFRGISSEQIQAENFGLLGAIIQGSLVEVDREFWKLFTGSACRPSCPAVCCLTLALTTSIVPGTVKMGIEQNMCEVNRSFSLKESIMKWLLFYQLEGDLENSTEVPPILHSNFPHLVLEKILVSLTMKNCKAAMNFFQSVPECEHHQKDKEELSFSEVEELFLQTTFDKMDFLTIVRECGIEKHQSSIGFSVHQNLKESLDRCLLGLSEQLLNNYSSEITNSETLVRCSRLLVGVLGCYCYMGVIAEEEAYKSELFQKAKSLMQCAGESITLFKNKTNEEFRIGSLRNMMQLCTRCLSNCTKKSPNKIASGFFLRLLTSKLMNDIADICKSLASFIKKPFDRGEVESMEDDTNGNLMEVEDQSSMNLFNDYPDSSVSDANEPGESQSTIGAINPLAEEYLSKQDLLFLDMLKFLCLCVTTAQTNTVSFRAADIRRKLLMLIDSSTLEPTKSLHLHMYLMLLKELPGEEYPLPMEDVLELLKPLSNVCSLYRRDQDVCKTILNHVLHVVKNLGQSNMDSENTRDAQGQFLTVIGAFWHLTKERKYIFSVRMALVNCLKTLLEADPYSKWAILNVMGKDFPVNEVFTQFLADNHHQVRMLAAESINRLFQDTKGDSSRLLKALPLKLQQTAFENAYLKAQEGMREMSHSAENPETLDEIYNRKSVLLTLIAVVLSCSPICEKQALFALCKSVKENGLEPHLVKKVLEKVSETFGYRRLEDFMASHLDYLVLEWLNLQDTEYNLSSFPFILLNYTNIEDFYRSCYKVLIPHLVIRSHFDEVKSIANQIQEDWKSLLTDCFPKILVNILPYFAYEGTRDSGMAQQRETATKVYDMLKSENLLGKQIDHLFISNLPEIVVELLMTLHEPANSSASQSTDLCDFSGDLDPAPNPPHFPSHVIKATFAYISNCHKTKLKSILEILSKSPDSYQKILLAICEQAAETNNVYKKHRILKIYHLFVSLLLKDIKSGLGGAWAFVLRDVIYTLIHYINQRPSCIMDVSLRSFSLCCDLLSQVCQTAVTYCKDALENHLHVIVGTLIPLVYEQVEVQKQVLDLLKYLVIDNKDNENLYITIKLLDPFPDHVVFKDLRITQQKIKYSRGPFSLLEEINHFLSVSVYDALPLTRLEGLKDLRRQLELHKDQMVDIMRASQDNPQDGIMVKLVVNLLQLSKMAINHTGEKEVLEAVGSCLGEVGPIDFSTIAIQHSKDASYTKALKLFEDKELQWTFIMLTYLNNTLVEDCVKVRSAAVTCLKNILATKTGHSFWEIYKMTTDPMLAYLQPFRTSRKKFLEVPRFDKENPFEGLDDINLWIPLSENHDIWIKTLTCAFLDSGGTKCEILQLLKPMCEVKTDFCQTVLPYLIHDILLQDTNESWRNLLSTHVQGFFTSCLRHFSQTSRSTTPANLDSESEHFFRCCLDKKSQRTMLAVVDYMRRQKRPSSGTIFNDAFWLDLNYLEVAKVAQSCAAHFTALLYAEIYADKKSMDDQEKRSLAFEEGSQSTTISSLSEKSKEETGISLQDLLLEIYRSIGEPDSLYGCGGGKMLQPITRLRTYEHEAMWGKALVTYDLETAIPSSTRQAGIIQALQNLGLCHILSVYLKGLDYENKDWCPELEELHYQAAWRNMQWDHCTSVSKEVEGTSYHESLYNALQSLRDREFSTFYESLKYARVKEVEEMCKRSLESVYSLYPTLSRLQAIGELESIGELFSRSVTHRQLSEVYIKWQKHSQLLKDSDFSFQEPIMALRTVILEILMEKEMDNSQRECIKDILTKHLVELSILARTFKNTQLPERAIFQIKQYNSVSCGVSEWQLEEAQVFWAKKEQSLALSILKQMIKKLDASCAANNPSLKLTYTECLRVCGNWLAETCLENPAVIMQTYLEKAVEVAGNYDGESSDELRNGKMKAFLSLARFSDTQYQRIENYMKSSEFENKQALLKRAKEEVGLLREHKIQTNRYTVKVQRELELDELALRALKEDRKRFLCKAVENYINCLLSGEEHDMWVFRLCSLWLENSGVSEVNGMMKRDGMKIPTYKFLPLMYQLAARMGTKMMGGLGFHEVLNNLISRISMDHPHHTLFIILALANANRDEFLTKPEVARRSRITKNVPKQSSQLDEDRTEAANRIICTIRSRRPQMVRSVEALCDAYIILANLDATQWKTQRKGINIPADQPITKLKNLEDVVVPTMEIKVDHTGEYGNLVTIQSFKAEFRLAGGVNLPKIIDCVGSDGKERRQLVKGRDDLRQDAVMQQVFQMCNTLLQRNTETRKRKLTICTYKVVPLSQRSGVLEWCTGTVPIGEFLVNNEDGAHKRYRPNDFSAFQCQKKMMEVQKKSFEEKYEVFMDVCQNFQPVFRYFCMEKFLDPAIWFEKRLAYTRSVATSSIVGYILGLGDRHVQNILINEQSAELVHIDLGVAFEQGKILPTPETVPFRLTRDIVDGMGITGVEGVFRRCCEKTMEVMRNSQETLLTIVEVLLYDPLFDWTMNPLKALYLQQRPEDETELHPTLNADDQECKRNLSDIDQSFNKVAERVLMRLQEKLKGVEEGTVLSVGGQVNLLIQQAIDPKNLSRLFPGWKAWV
Chain of Survival of motor neuron-related-splicing factor 30 (Homo sapiens) (O75940 whole entry): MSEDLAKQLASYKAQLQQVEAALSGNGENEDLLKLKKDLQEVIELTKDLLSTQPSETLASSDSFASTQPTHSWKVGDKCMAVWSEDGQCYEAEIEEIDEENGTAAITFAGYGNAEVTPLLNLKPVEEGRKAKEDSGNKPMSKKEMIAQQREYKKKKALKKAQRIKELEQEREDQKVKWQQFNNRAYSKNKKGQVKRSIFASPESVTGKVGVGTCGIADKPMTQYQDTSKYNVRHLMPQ
Chain of MICOS complex subunit MIC10 (Homo sapiens) (Q5TGZ0 whole entry, one chain of several): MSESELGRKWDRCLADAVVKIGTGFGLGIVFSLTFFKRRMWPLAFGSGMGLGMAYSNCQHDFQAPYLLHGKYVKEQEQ

Activity [1] | Activity [2] | Activity [3] | Activity [4] | Activity [5] | Activity [6] | Activity [7] | Activity [8] | Activity [9] | Activity [11] | Activity [12] | Activity [13] | Activity [14] | Activity [15] | Activity [16] | Activity [17] | Activity [18] | Activity [19] | Activity [20] | Structure (SMILES) | Activity [10] | further results
Active | Active | Active | Active | Active | Active | Active | Active | Active | Active | Active | Active | Active | Active | Active | Active | Active | Active | Active | O=C(CCCC[C@@H]1SC[C@@H]2NC(=O)N[C@@H]21)NCCOCCOCCNCCOc1ccc(C(C(=O)NCc2ccccc2)N(C(=O)CCc2ccccc2)C2CC2)cc1 (mixture of isomers) | Active | Activity [21]: Active; Activity [22]: Active; Activity [23]: Active; Activity [24]: Active; Activity [25]: Active; Activity [26]: Active; Activity [27]: Active; Activity [28]: Active; Activity [29]: Active; Activity [30]: Active; Activity [31]: Active
Active | Active | Active | Active | Active | Active | Active | Active | Active | Active | Active | Active | Active | Active | Active | Active | Active | Active | Active | O=C(CCCC[C@@H]1SC[C@@H]2NC(=O)N[C@@H]21)NCCOCCOCCNCCOc1ccc(C(C(=O)NCc2ccccc2)N(C(=O)CCc2ccc(O)cc2)C2CC2)cc1 (mixture of isomers) | Active | Activity [21]: Active; Activity [22]: Active; Activity [23]: Active; Activity [24]: Active; Activity [25]: Active; Activity [26]: Active; Activity [27]: Active; Activity [28]: Active; Activity [29]: Active; Activity [30]: Active; Activity [31]: Active

From ChEMBL document CHEMBL4011617, “Ugi Reaction-Derived α-Acyl Aminocarboxamides Bind to Phosphatidylinositol 3-Kinase-Related Kinases, Inhibit HSF1-Dependent Heat Shock Response, and Induce Apoptosis in Multiple Myeloma Cells” (J Med Chem, 2017)
